The text below walks through data of ChEMBL document CHEMBL1148199, “Synthesis, conformational analysis, and cytotoxicity of new analogues of the natural cyclodepsipeptide jaspamide” (J Nat Prod, 2004).

In general, IC50 refers to the midpoint of a concentration-inhibition curve. A lower IC50 goes with greater potency.

The subject of experiment [1] is A10. As to the kind of experiment: Effect on cell morphology in rat A10 cells assessed as microfilaments depolymerization by immunofluorescence assay. Type of experiment: functional, cell-based. The method, boiled down: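 A-10 rat smooth muscle cells grown to near-confluency on glass coverslips and exposed to compounds at micromolar amounts for 24 h. Jaspamide served as positive control. Microfilaments stained with monoclonal anti-β-actin, then fluorescein-conjugated anti-mouse IgG. Read-out: actin aggregation and cellular aberrations such as binucleated cells.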

In another experiment the test system is T-24. Kind of experiment: Antiproliferative activity against human T24 cells after 48 hrs by SRB assay. Type of experiment: functional, cell-based. The settings on record: T-24, 48 h. The procedure, abridged: (§1)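 Human cell lines (T24 bladder carcinoma, MCF-7, NCI/ADR) kept in RPMI-1640 with 10% FBS and 50 μg/mL gentamycin at 37 °C, 5% CO2. Plated at ~15% confluency and left 24 h to attach. Treated in triplicate with varying concentrations for 48 h. Survival measured by sulforhodamine B binding as % of control cultures. IC50 is the concentration giving 50% inhibition of proliferation.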

The nature of experiment [2]: Antiproliferative activity against multidrug-resistant human NCI/ADR cells expressing p-glycoprotein after 48 hrs by SRB assay. Type of experiment: functional, cell-based. The settings on record: NCI/ADR-RES. The method, boiled down:
as §1
For orientation: Sulforhodamine B stains cellular protein and so reports cell mass.

In experiment [3] the test system is A10. Kind of experiment: Antiproliferative activity against rat A10 cells after 48 hrs by SRB assay. The settings on record: A10, 48 h. Type of experiment: cell-based. The procedure, abridged:
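A-10 rat aortic smooth muscle cells kept in α-MEM with 10% FBS and 50 μg/mL gentamycin at 37 °C, 5% CO2. Seeded at ~15% confluency, 24 h recovery, then triplicate 48 h exposure to a concentration series. SRB binding read against control cultures. IC50 is the concentration causing 50% inhibition of proliferation.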

For experiment [4], the system named is A10. Kind of experiment: Effect on cell morphology in rat A10 cells assessed microtubule depolymerization by immunofluorescence assay. Type of experiment: functional, cell-based. The procedure, abridged:
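Near-confluent A-10 cells on glass coverslips treated with compounds at micromolar amounts for 24 h. Microtubules immunostained with monoclonal anti-β-tubulin followed by fluorescein-conjugated anti-mouse IgG and examined for changes in the microtubule network.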

The test system of the next experiment is MCF7. As to the kind of experiment: Antiproliferative activity against human MCF7 cells after 48 hrs by SRB assay. To be noted: MCF7, 48 h.
Experiment [5] concerns A10. Kind of experiment: Effect on cell morphology in rat A10 cells assessed as actin aggregation at 0.85 nM by immunofluorescence assay. Type of experiment: functional, cell-based. The method, boiled down: (§2)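 A-10 rat aortic smooth muscle cells were grown to near-confluency on glass coverslips and treated for 24 h. Microfilaments were stained with monoclonal anti-β-actin followed by fluorescein-conjugated anti-mouse IgG. Actin aggregation was scored by immunofluorescence microscopy. Microtubules were stained in parallel samples with anti-β-tubulin and the same secondary antibody.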

For experiment [6], the system named is A10. As to the kind of experiment: Effect on cell morphology in rat A10 cells assessed as actin aggregation at 23 nM by immunofluorescence assay. Type of experiment: functional, cell-based. The method, boiled down: as §2

Values after ≈ are worked out from the molar mass of the structure shown. Active and inactive are the calls of the source. The calls are words filed in the database; no cut-off is given here.

As to `CC(C)[C@@H]1NC(=O)[C@@H](Cc2c[nH]c3ccccc23)NC(=O)[C@H](C)NC(=O)CCNC(=O)CCCCNC1=O`, the result in the experiment with A10 [1] and with A10 [4] was inactive. Besides, the IC50 with T-24 came to 19 µg/mL (≈ 36.1 µM); in experiment [2], 24 µg/mL (≈ 45.6 µM); in the experiment on A10 [3], 4.3 µg/mL (≈ 8.17 µM); in the experiment on MCF7 it was 3 µg/mL (≈ 5.7 µM).
On to `CC(C)[C@@H]1NC(=O)[C@@H](Cc2c[nH]c3ccccc23)NC(=O)[C@H](C)NC(=O)CCCCCNC1=O`, for which the result with A10 [1] and in the experiment on A10 [4] was inactive. For the same compound, the IC50 in the experiment with T-24 came out at 10.3 µg/mL (≈ 21.9 µM); in experiment [2], 12.5 µg/mL (≈ 26.6 µM); with A10 [3], 2 µg/mL (≈ 4.26 µM); in the experiment on MCF7 it was 1.8 µg/mL (≈ 3.83 µM).
Regarding `CC(C)[C@@H]1NC(=O)[C@@H](Cc2c[nH]c3ccccc23)NC(=O)[C@H](C)NC(=O)CCCCCCCNC1=O`, the outcome in the experiment with A10 [1] and with A10 [4] was inactive. In addition, the IC50 (in the experiment on T-24; in experiment [2]; with A10 [3]; in the experiment with MCF7) was over 100 µg/mL each time.
Take `C/C1=C\[C@H](C)C[C@H](C)OC(=O)C[C@H](c2ccc(O)cc2)NC(=O)[C@@H](Cc2c(Br)[nH]c3ccccc23)N(C)C(=O)[C@H](C)NC(=O)[C@@H](C)C1`: the outcome in the experiment with A10 [5] and in the experiment on A10 [6] was Active.
